Assay results: ChEMBL document CHEMBL4396915, “Synthesis of new thiazolyl-pyrazolyl-1,2,3-triazole derivatives as potential antimicrobial agents” (2019)
≈ marks a conversion by molar mass, not a printed value. Calls of active or inactive are those of the source. The rule behind the calls is not given here.

Tests used:
Format in all cases: functional
Rhodotorula glutinis [1] = assay: Antifungal activity against Rhodotorula glutinis NCIM 3168 assessed as zone of inhibition at 80 ug/well incubated for 48 to 72 hrs by agar well diffusion method; details: for zone of inhibition at 80 µg/disc: read-out: IZ
Method in brief: (§1)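 Fungi kept on potato dextrose agar slants and grown in potato dextrose broth. 500 microlitres of 48-72 h spore suspension swabbed onto Mueller Hinton agar. Compounds in DMSO loaded into 5 mm wells, with a DMSO vehicle plate and fluconazole/ravuconazole positive-control plate. Incubated 48-72 h at 30 C. Clear zone measured in mm, mean of five replicates.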

Escherichia coli = assay: Antibacterial activity against Escherichia coli NCIM 2574 assessed as zone of inhibition at 80 ug/well incubated for 24 to 48 hrs by agar well diffusion method; details: for zone of inhibition at 80 µg/disc: read-out: IZ
Method in brief: (§2)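 Strains from NCIM kept on nutrient agar slants at 4 C and grown overnight at 37 C in nutrient broth. 500 microlitres of 24-48 h culture swabbed onto nutrient agar. Compounds in DMSO loaded into 5 mm wells, with a DMSO vehicle plate and streptomycin reference. Incubated 24-48 h at 37 C. Zone of inhibition measured in mm and averaged over 4 replicates.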

Candida albicans [2] = assay: Antifungal activity against Candida albicans NCIM 3100 assessed as zone of inhibition at 80 ug/well incubated for 48 to 72 hrs by agar well diffusion method; details: for zone of inhibition at 80 µg/disc: read-out: IZ; method in brief: as §1
[3] = tested on: Staphylococcus epidermidis; assay: Antibacterial activity against Staphylococcus albus NCIM 2178 assessed as zone of inhibition at 80 ug/well incubated for 24 to 48 hrs by agar well diffusion method; details: for zone of inhibition at 80 µg/disc: read-out: IZ; method in brief: as §2
Aspergillus niger [4] = assay: Antifungal activity against Aspergillus niger NCIM 504 assessed as zone of inhibition at 80 ug/well incubated for 48 to 72 hrs by agar well diffusion method; details: for zone of inhibition at 80 µg/disc: read-out: IZ; method in brief: as §1
Proteus mirabilis = assay: Antibacterial activity against Proteus mirabilis NCIM 2388 assessed as zone of inhibition at 80 ug/well incubated for 24 to 48 hrs by agar well diffusion method; method in brief: as §2
Candida albicans [5] = assay: Antifungal activity against Candida albicans NCIM 3100 assessed as inhibition of fungal growth incubated for 48 to 72 hrs by broth microdilution susceptibility method
Method in brief: (§3)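 Tube micro-dilution in Sabouraud liquid medium. Stocks were made in DMSO and serially diluted twofold in broth to final […]. Tubes inoculated with organisms grown in potato dextrose broth and held 48-72 h at 30 C. MIC is the lowest concentration with no growth. DMSO and uninoculated-media controls were included, in triplicate.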

Aspergillus niger [6] = assay: Antifungal activity against Aspergillus niger NCIM 504 assessed as inhibition of fungal growth incubated for 48 to 72 hrs by broth microdilution susceptibility method; method in brief: as §3
Rhodotorula glutinis [7] = assay: Antifungal activity against Rhodotorula glutinis NCIM 3168 assessed as inhibition of fungal growth incubated for 48 to 72 hrs by broth microdilution susceptibility method; method in brief: as §3

SMILES | MIC (Candida albicans [5]) | MIC (Aspergillus niger [6]) | MIC (Rhodotorula glutinis [7]) | inhibition zone (IZ) (Rhodotorula glutinis [1]) | zone of inhibition at 80 µg/disc (Escherichia coli) [mm] | inhibition zone (IZ) (Candida albicans [2]) | zone of inhibition at 80 µg/disc [3] [mm] | inhibition zone (IZ) (Aspergillus niger [4]) | zone of inhibition at 80 µg/disc (Proteus mirabilis; read-out: IZ) [mm] | inhibition zone (IZ) (Proteus mirabilis) | zone of inhibition at 80 µg/disc (Rhodotorula glutinis [1]) [mm] | zone of inhibition at 80 µg/disc (Candida albicans [2]) [mm] | zone of inhibition at 80 µg/disc (Aspergillus niger [4]) [mm] | inhibition zone (IZ) [3] | inhibition zone (IZ) (Escherichia coli)
CN[C@@H]1[C@H](O[C@H]2[C@H](O[C@H]3[C@H](O)[C@@H](O)[C@H](N=C(N)N)[C@@H](O)[C@@H]3N=C(N)N)O[C@@H](C)[C@]2(O)C=O)O[C@@H](CO)[C@H](O)[C@H]1O [STREPTOMYCIN] |  |  |  | inactive | 25 | inactive | 21.6 | inactive | 18.5 |  |  |  |  |  | 
Cc1nc(-c2ccccc2)sc1-c1nn(-c2ccccc2)cc1-c1cn(Cc2ccccc2)nn1 | inactive | inactive | inactive |  |  |  |  |  |  | inactive |  |  |  |  | 
Cc1nc(-c2ccc(Br)cc2)sc1-c1nn(-c2ccccc2)cc1-c1cn(Cc2ccc(Br)cc2)nn1 | inactive | inactive | inactive | inactive |  |  |  | inactive |  | inactive |  | 15 |  | inactive | inactive
Cc1nc(-c2ccc(Br)cc2)sc1-c1nn(-c2ccccc2)cc1-c1cn(Cc2ccc(Cl)cc2)nn1 | 125 µg/mL (≈ 213 µM) | 62.5 µg/mL (≈ 106 µM) | 125 µg/mL (≈ 213 µM) |  | 11 |  |  |  |  | inactive | 14.8 | 14.8 | 13.5 | inactive | 

Continued, in another order:

MIC (Candida albicans [5]) | MIC (Aspergillus niger [6]) | MIC (Rhodotorula glutinis [7]) | SMILES | inhibition zone (IZ) (Rhodotorula glutinis [1]) | zone of inhibition at 80 µg/disc (Escherichia coli) [mm] | inhibition zone (IZ) (Candida albicans [2]) | zone of inhibition at 80 µg/disc [3] [mm] | inhibition zone (IZ) (Aspergillus niger [4]) | zone of inhibition at 80 µg/disc (Proteus mirabilis; read-out: IZ) [mm] | inhibition zone (IZ) (Proteus mirabilis) | zone of inhibition at 80 µg/disc (Rhodotorula glutinis [1]) [mm] | zone of inhibition at 80 µg/disc (Candida albicans [2]) [mm] | zone of inhibition at 80 µg/disc (Aspergillus niger [4]) [mm] | inhibition zone (IZ) [3] | inhibition zone (IZ) (Escherichia coli)
inactive | 31.2 µg/mL (≈ 61.4 µM) | 62.5 µg/mL (≈ 123 µM) | Cc1nc(-c2ccccc2)sc1-c1nn(-c2ccccc2)cc1-c1cn(Cc2ccc(Cl)cc2)nn1 |  | 13.2 |  | 12.2 |  |  | inactive | 19 | 11.5 | 13.6 |  | 
inactive | 31.2 µg/mL (≈ 64 µM) | inactive | Cc1ccc(Cn2cc(-c3cn(-c4ccccc4)nc3-c3sc(-c4ccccc4)nc3C)nn2)cc1 |  | 10 |  |  |  |  | inactive | 19.5 | 11.8 | 14 | inactive | 
inactive | 31.2 µg/mL (≈ 55.1 µM) | 125 µg/mL (≈ 220 µM) | Cc1ccc(Cn2cc(-c3cn(-c4ccccc4)nc3-c3sc(-c4ccc(Br)cc4)nc3C)nn2)cc1 |  | 11.6 |  | 12.6 |  |  | inactive | 13.3 | 14.6 | 12.4 |  | 
250 µg/mL (≈ 474 µM) | 62.5 µg/mL (≈ 119 µM) | 125 µg/mL (≈ 237 µM) | Cc1nc(-c2ccc(Cl)cc2)sc1-c1nn(-c2ccccc2)cc1-c1cn(Cc2ccc(F)cc2)nn1 |  | 12.2 |  | 11.3 |  |  | inactive | 20 | 13.8 | 12.5 |  | 
125 µg/mL (≈ 226 µM) | 62.5 µg/mL (≈ 113 µM) | 62.5 µg/mL (≈ 113 µM) | Cc1nc(-c2ccccc2)sc1-c1nn(-c2ccccc2)cc1-c1cn(Cc2ccc(Br)cc2)nn1 |  | 12 |  | 13 |  |  | inactive | 17.5 | 16.4 | 14 |  | 
inactive | 62.5 µg/mL (≈ 123 µM) | 125 µg/mL (≈ 247 µM) | Cc1ccc(-c2nc(C)c(-c3nn(-c4ccccc4)cc3-c3cn(Cc4ccc(F)cc4)nn3)s2)cc1 |  | 10.6 |  | 11.2 |  |  | inactive | 16.2 | 12.5 | 16.3 |  | 
